Source: PubChem BioAssay
DSG3 Ab inh: blocks pemphigus antibody binding to human desmoglein-3 | P32926 | DSG3-coupled beads, scFv-anti-DSG3-GFP binding, flow cytometry; stronger effect = lower value | binding (percent of control), % at 10 µM | 310,000 tested, 0.48% active | AID 588358;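 active means binding more than 3 SD below its plate's average and above zero; inconclusive means below that plate limit but binding exactly zero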;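 further: hits lower antibody fragment binding to DSG3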
Target sequence (P32926 whole entry, looked up, the tested form may be a part): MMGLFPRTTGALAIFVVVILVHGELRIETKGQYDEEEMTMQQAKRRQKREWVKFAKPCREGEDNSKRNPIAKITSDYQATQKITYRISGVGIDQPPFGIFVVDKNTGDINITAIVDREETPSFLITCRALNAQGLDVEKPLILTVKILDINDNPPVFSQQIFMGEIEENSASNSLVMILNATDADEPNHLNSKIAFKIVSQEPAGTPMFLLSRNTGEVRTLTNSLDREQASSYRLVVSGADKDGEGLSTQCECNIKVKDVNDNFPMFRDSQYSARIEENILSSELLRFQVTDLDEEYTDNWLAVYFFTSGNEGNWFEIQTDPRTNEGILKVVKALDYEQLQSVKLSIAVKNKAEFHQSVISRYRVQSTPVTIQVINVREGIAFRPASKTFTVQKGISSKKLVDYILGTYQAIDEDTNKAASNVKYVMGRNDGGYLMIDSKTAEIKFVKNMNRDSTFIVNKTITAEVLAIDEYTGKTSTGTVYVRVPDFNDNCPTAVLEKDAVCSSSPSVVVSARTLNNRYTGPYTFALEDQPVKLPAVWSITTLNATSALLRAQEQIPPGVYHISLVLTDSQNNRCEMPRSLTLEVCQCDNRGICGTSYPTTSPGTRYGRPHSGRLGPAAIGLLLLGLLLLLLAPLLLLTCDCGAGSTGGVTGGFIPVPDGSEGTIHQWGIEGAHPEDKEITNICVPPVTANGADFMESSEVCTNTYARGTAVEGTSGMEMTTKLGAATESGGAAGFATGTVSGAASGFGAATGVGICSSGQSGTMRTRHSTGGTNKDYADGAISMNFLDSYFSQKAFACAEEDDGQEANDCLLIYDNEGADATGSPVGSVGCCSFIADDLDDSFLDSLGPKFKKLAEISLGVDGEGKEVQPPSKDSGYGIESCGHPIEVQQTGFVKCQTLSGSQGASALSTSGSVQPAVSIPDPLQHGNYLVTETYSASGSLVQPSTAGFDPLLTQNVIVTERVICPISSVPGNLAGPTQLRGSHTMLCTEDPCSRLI
NALP3 yeast inh: NALP3 inhibition in yeast; inhibition, % at 10 µM; 330,000 tested, 0.39% active; AID 2825; Yeast reconstituted NLRP3/ASC/caspase-1, beta-gal luminescence, 24 h;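 active means inhibition of 50% or more; inactive means inhibition below 50%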
Arrestin-AP2 inh: blocks beta-arrestin peptide binding to AP2 adaptin. FITC-arrestin peptide / GST-AP2 beads, flow cytometry; AP2 beta2 appendage carries R879A mutation. inhibition, % at 10 µM. 340,000 tested, 0.31% active;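 active means inhibition above a set limit, near 3 SD of compounds lacking own fluorescence, cut at about 54% in these data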
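System: GST-AP2 R879A glutathione beads. Medium: PBS with 0.05% Tween 20 and 0.1% BSA. Also added: FITC-arrestin peptide, 50 nM. Incubation: 12 min plus 1 h, RT. Measured by: high-throughput flow cytometry of beads, ex 488, em 535 nm. Evaluation: percent drop in bead-associated FITC signal.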
PolyA inh: blocks polyadenylation in yeast reporter cells; S. cerevisiae SKY197-pL101 polyadenylation reporter, beta-gal luminescence; efflux-impaired pdr1/pdr3 knockout yeast; score 100 = 6 SD above DMSO; 300,000 tested, 0.02% active; activity score, % at 12 µM; AID 1875;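 active means lowest replicate activity score at least 50, where 100 means six control SD above control mean; inconclusive means lowest score under 50 but half or more replicates reach 50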;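 further: yeast exposed to compound for 9 h at 30 °C; higher score means more reporter readthrough which indicates perturbed polyadenylation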
NALP1 yeast inh: inhibitors of NALP1 inflammasome in yeast; S. cerevisiae NALP1/ASC/caspase-1 growth, X-gal OD620, 72 h; inhibition, % at 10 µM; 280,000 tested, 0.61% active; in the data active means inhibition mostly above about 24%, no sharp cut-off; inactive means mostly below about 32%
ALR H2O2 inh: inhibitors of human sulfhydryl oxidase ALR | P55789 | purified ALR, DTT oxidation, H2O2 HRP-luminol luminescence | inhibition, % (concentration not given with the values) | 290,000 tested, 3.8% active;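 active means mean replicate inhibition above about 79%, with every replicate also reaching it, limit read from the data; inconclusive means only one of the two criteria met; inactive means mean below limit and not every replicate reaching it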
A number is an active result; - = inactive; ? = inconclusive; . = no result shown. A selection: hits, their analogues and other compounds. The true share with any hit is near 4.6%.

SMILES | DSG3 Ab inh | NALP3 yeast inh | Arrestin-AP2 inh | PolyA inh | NALP1 yeast inh | ALR H2O2 inh
CC1=C(C(=O)N(C)C)CC(CC(=O)NCCCCc2ccccc2)C(=O)N1Cc1ccc(C(C)(C)C)cc1 (stereo not given) | - | . | . | . | . | .
Cc1nnc(SCC(=O)Nc2sc3c(c2C#N)CCCC3)[nH]c1=O | - | - | - | - | - | 98
COc1ccccc1CNc1nc2ccccc2n1CCN1CCCCC1 | - | - | - | - | - | 98.0
C#CCSc1nc2[nH]ncc2c(=O)[nH]1 | - | - | - | - | - | -
O=C(CC1NCCNC1=O)Nc1ccc([N+](=O)[O-])cc1 (stereo not given) | - | - | - | - | 32 | -
COc1ccccc1S(=O)(=O)NCc1ccc(C(=O)NC2CCC(O)CC2)cc1 (stereo not given) | ? | - | - | . | . | .
CN(C)c1ccc2c3c(ccc(N(C)C)c13)C(=O)OC2 | - | - | - | - | - | 80
O=C(CSc1nc(=O)n2cc(Cl)ccc2n1)Nc1ccc2c(c1)OCCO2 | - | - | - | - | . | 99
Cc1ccc(S(=O)(=O)N2CCCC(C(=O)NCC3CCCO3)C2)cc1 (stereo not given) | . | - | - | - | - | -
Cc1nn(CCc2n[nH]c(=S)n2-c2cccc(Cl)c2)c(C)c1[N+](=O)[O-] | - | - | - | - | - | -
CN(CC(=O)NCc1ccco1)S(=O)(=O)c1ccc2c(c1)n(C)c(=O)c(=O)n2C | - | - | - | - | - | 91.8
Cc1nc(SCC(=O)Nc2ccccc2Cl)oc1C | - | - | - | - | - | 99
CC(C)c1c(O)nc(SCC(=O)Nc2ccc3c(c2)CCC3)[nH]c1=O | - | - | - | - | . | 98.9
CCOc1cc(/C=C(\CC(=O)O)c2nc3ccccc3s2)ccc1OC | - | - | - | - | - | -
S=c1[nH]nc(-c2ccco2)n1/N=C/C(Cl)=C/c1ccccc1 | - | - | - | - | - | 97
COc1ccc(NC(=O)CN(c2ccc(C)cc2)S(=O)(=O)c2c(C)nn(C)c2C)cc1 | - | - | - | - | - | -
Cc1cccc2sc(NNC(=O)C3COc4ccccc4O3)nc12 (stereo not given) | - | - | - | - | - | 100
Fc1ccc(CNc2ccc(N3CCN(Cc4ccccc4)CC3)cc2)cc1 | - | - | - | - | - | 89
CCOC(=O)N1CCN(C(=O)CSCC(=O)Nc2nc(-c3ccc(OC)cc3)cs2)CC1 | - | - | - | . | - | 99
CCn1c(CCCNC(=O)c2cccs2)nc2ccccc21 | - | - | - | - | . | 97.8
Nn1c(SCC(=O)Nc2ccc(N3CCOCC3)cc2)nnc1-c1cccc(F)c1 | . | - | - | . | . | 99
Cc1cc(S(=O)(=O)Nc2c(C(=O)O)[nH]c3ccccc23)ccc1F | - | - | - | - | - | .
COc1ccc(-c2csc(Cc3nnc4n3CCCCC4)n2)cc1OC | - | - | - | - | - | 98
COc1ccc(C(=O)NCc2nnc(SCC(=O)Nc3nc4ccccc4s3)o2)cc1 | 85 | - | - | - | - | .
CN1C(=O)NC(c2ccccc2Cl)C2=C1CC(C)(C)CC2=O (stereo not given) | - | - | - | - | - | -
SMILES | DSG3 Ab inh | NALP3 yeast inh | Arrestin-AP2 inh | PolyA inh | NALP1 yeast inh | ALR H2O2 inh
CC(=O)N(c1ccc2oc(=O)sc2c1)S(=O)(=O)c1ccccc1 | - | - | - | - | - | -
CNc1snc(C)c1C(=O)OCC(=O)c1ccc(OC)c(F)c1 | . | - | - | . | . | -
O=C(CNC(=O)c1ccc(Br)o1)Nc1ccc(F)c(S(=O)(=O)N2CCOCC2)c1 | - | - | - | . | . | .
COc1cc(/C=C2\N=C3CCCCCN3C2=O)ccc1O | - | - | - | - | - | 99
CCN(CC)CCOC(=O)c1cccc(Br)c1 | - | - | - | - | - | -
CCN(Cc1ccccc1)C(=O)Cn1c(=O)n(CC(=O)N2CCCCC2)c(=O)c2sccc21 | - | - | - | - | - | -
O=C(O)C1CCN(C(=O)c2ccccc2N2C(=O)[C@@H]3Cc4c([nH]c5ccccc45)C(c4cccc(Cl)c4)N3C2=O)CC1 (stereo not given in full) | - | - | - | - | - | 99
CCOC(=O)Cc1csc(-n2sc3ccccc3c2=O)n1 | 44 | - | - | - | - | -
COc1ccc(/C=C2/SC(=S)N(CC(=O)O)C2=O)cc1OCc1ccc(Cl)cc1 | - | - | - | - | - | 88
CCCNC(=O)C(CC)NC(=O)c1cccc([N+](=O)[O-])c1 (stereo not given) | . | - | - | . | . | -
